The source of these data is ChEMBL document CHEMBL3244153, “Synthesis of arabinofuranosyl derivatives of 3-deazaguanine” (J Med Chem, 1979).

In data set [1] the test system is Sarcoma-180. Put plainly: Antitumor activity against mouse Sarcoma 180 cells allografted in mouse assessed as reduction in tumor growth at 100 mg/kg, ip qd for 8 days measured one day after last treatment relative to control. Format: functional. As to conditions: Sarcoma-180, ip, route intraperitoneal, read-out: TGI. The essentials: (§1)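 Female CD mice (18-20 g) implanted subcutaneously with 3×10^7 Sarcoma 180 tumor cells in the right ventrolateral area. Doses tested were 100, 50, 25 and 12.5 mg/kg.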

Data set [2] relates to Mus musculus. Put plainly: Toxicity in mouse allografted with mouse Sarcoma 180 cells assessed as mortality at 100 mg/kg, ip qd for 8 days measured one day after last treatment relative to control. As to conditions: in vivo, 192 h. The data set is classed as organism-based. Also noted: dose 100 mg/kg, route intraperitoneal. Summed up: as §1
In data set [3] the test system is Mus musculus. Kind of data set: Toxicity in mouse allografted with mouse Sarcoma 180 cells assessed as mortality at 25 mg/kg, ip qd for 8 days measured one day after last treatment relative to control. Also noted: dose 25 mg/kg, route intraperitoneal. Format: organism-based. As to conditions: in vivo, 192 h. The essentials:
as §1

Data set [4] deals with Sarcoma-180. Put plainly: Antitumor activity against mouse Sarcoma 180 cells allografted in mouse assessed as reduction in tumor growth at 50 mg/kg, ip qd for 8 days measured one day after last treatment relative to control. Format: functional. The note with it: Sarcoma-180, ip, route intraperitoneal, read-out: TGI. The essentials: as §1
In data set [5] the test system is Sarcoma-180. Kind of data set: Antitumor activity against mouse Sarcoma 180 cells allografted in mouse assessed as reduction in tumor growth at 12.5 mg/kg, ip qd for 8 days measured one day after last treatment relative to control. The data set is classed as functional. As to conditions: Sarcoma-180, ip, route intraperitoneal, read-out: TGI. Summed up:
as §1

Data set [6] deals with Mus musculus. Kind of data set: Toxicity in mouse allografted with mouse Sarcoma 180 cells assessed as mortality at 12.5 mg/kg, ip qd for 8 days measured one day after last treatment relative to control. The data set is classed as organism-based. Also noted: dose 12.5 mg/kg, route intraperitoneal. As to conditions: in vivo, 192 h. Summed up: as §1
Data set [7] relates to Mus musculus. Put plainly: Toxicity in mouse allografted with mouse Sarcoma 180 cells assessed as mortality at 50 mg/kg, ip qd for 8 days measured one day after last treatment relative to control. Also noted: dose 50 mg/kg, route intraperitoneal. The data set is classed as organism-based. The note with it: in vivo, 192 h. The essentials:
as §1

Data set [8] concerns Sarcoma-180. Kind of data set: Antitumor activity against mouse Sarcoma 180 cells allografted in mouse assessed as reduction in tumor growth at 25 mg/kg, ip qd for 8 days measured one day after last treatment relative to control. The note with it: Sarcoma-180, ip, route intraperitoneal, read-out: TGI. The data set is classed as functional. Summed up:
as §1

Each structure is given as a SMILES string.

Consider `Nc1cc2c(ncn2[C@@H]2O[C@H](CO)[C@@H](O)[C@@H]2O)c(=O)[nH]1`, for which, in data set [1], the inhibition in vivo at 100 mg/kg worked out at 16%. For the same compound, the Activity result in data set [2] is listed as “Non-toxic”.
For `Nc1cc2c(ncn2[C@H]2O[C@H](CO)[C@@H](O)[C@@H]2O)c(=O)[nH]1` the same measures were 24.2% and “Non-toxic”.
As to `Nc1cc2ncn([C@@H]3O[C@H](CO)[C@@H](O)[C@@H]3O)c2c(=O)[nH]1`, the inhibition in vivo at 100 mg/kg in data set [1] is 5.6%. Further, the Activity result in data set [2] is reported as “Non-toxic”.
In the case of `Nc1cc2ncn([C@H]3O[C@H](CO)[C@@H](O)[C@@H]3O)c2c(=O)[nH]1`, the inhibition in vivo at 100 mg/kg in data set [1] worked out at 0%. For the same compound, the Activity result in data set [2] is given as “Non-toxic”.
For `Nc1cc2nc[nH]c2c(=O)[nH]1` [DEZAGUANINE], the Activity entry is given as “Non-toxic” in data set [3], “Non-toxic” in data set [6], “Toxic” in data set [2] and “Non-toxic” in data set [7]. Moreover, in data set [4], the inhibition in vivo at 50 mg/kg came out at 74.2%. The inhibition in vivo at 100 mg/kg in data set [1] worked out at 89.6%. Moreover, the inhibition in vivo at 12.5 mg/kg in data set [5] came to 46.2%. Further, the inhibition in vivo at 25 mg/kg in data set [8] is 78.2%.
